From ChEMBL document CHEMBL1649269, “In vitro activities of three new dihydrofolate reductase inhibitors against clinical isolates of gram-positive bacteria” (2009)
Values after ≈ are worked out from the molar mass of the structure shown.

Tests used:
[1] = test system: Streptococcus pneumoniae; assay: Antimicrobial activity against Streptococcus pneumoniae assessed as susceptible isolates by agar dilution method; assay type: functional
In short: (§1)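 Clinical isolates of beta-hemolytic streptococci, S. mitis and S. pneumoniae were tested by CLSI methodology, with Mueller-Hinton medium supplemented with 5% lysed horse blood. S. aureus ATCC 29213 and S. pneumoniae ATCC 49619 served as control strains. The percentage of susceptible isolates was derived from CLSI breakpoints.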

[2] = test system: Staphylococcus aureus; assay: Antimicrobial activity against methicillin-sensitive Staphylococcus aureus by agar dilution method; assay type: functional
In short: (§2)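 MICs against clinical MRSA or MSSA isolates by CLSI agar dilution, with S. aureus ATCC 29213 as control strain. Percentage of susceptible isolates was calculated from the MICs using CLSI breakpoints.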

[3] = test system: Staphylococcus aureus; assay: Antimicrobial activity against methicillin-resistant Staphylococcus aureus by agar dilution method; assay type: functional; in short: as §2
[4] = test system: Corynebacterium sp.; assay: Antimicrobial activity against Corynebacterium spp. by agar dilution method; assay type: functional
[5] = test system: Listeria monocytogenes; assay: Antimicrobial activity against Listeria monocytogenes by agar dilution method; assay type: functional
In short: (§3)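 CLSI agar dilution MIC testing of clinical isolates of staphylococci and Listeria. S. aureus ATCC 29213 and S. pneumoniae ATCC 49619 served as control strains. The percentage of susceptible isolates was calculated from CLSI breakpoints.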

[6] = Antimicrobial activity against Group C Streptococcus assessed as susceptible isolates by agar dilution method; assay type: functional, Streptococcus sp. 'group C'; in short: as §1
[7] = Antimicrobial activity against Group G Streptococcus assessed as susceptible isolates by agar dilution method; assay type: functional, Streptococcus sp. 'group G'; in short: as §1
[8] = Antimicrobial activity against Group G Streptococcus by agar dilution method; assay type: functional; conditions: Streptococcus sp. 'group G'; in short: as §1
[9] = test system: Staphylococcus aureus; assay: Antimicrobial activity against vancomycin-resistant Staphylococcus aureus by agar dilution method; assay type: functional
In short: (§4)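 Clinical S. aureus isolates classed as hVISA or VISA by population analysis profiling. MICs by CLSI agar dilution, with S. aureus ATCC 29213 as control strain.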

[10] = test system: Staphylococcus aureus; assay: Antimicrobial activity against Heterovancomycin-resistant Staphylococcus aureus by agar dilution method; assay type: functional; in short: as §4
[11] = test system: Streptococcus mitis; assay: Antimicrobial activity against Streptococcus mitis by broth dilution method
[12] = test system: Listeria monocytogenes; assay: Antimicrobial activity against Listeria monocytogenes assessed as susceptible isolates by agar dilution method; assay type: functional; in short: as §3
[13] = test system: Staphylococcus aureus; assay: Antimicrobial activity against methicillin-sensitive Staphylococcus aureus assessed as susceptible isolates by agar dilution method; assay type: functional; in short: as §2
[14] = test system: Streptococcus sp. 'group A'; assay: Antimicrobial activity against Group A Streptococcus by agar dilution method; assay type: functional; in short: as §1
[15] = test system: Streptococcus sp. 'group A'; assay: Antimicrobial activity against Group A Streptococcus assessed as susceptible isolates by agar dilution method; assay type: functional; in short: as §1
[16] = test system: Staphylococcus; assay: Antimicrobial activity against Coagulase-negative Staphylococcus by agar dilution method; assay type: functional; in short: as §3
[17] = test system: Streptococcus sp. 'group B'; assay: Antimicrobial activity against Group B Streptococcus by agar dilution method; assay type: functional; in short: as §1
[18] = test system: Streptococcus mitis; assay: Antimicrobial activity against Streptococcus mitis assessed as susceptible isolates by agar dilution method; assay type: functional; conditions: in the assay text read “broth dilution method” for “agar dilution method”; in short: as §1
[19] = test system: Streptococcus pneumoniae; assay: Antimicrobial activity against Streptococcus pneumoniae by agar dilution method; assay type: functional; in short: as §1
[20] = test system: Staphylococcus; assay: Antimicrobial activity against Coagulase-negative Staphylococcus assessed as susceptible isolates by agar dilution method; assay type: functional; in short: as §3
[21] = test system: Streptococcus sp. 'group B'; assay: Antimicrobial activity against Group B Streptococcus assessed as susceptible isolates by agar dilution method; assay type: functional; in short: as §1
[22] = test system: Corynebacterium sp.; assay: Antimicrobial activity against Corynebacterium spp. assessed as susceptible isolates by agar dilution method; assay type: functional
[23] = Antimicrobial activity against Group C Streptococcus by agar dilution method; assay type: functional; conditions: Streptococcus sp. 'group C'; in short: as §1

Structure (SMILES)	Activity [1] [%]	MIC50 [2] [µg/mL]	MIC90 [2] [µg/mL]	MIC [3] [µg/mL]	MIC50 [3] [µg/mL]	MIC90 [3] [µg/mL]	MIC50 [4] [µg/mL]	MIC90 [4] [µg/mL]	MIC [5] [µg/mL]	MIC50 [5] [µg/mL]	MIC90 [5] [µg/mL]	Activity [6] [%]	Activity [7] [%]	MIC50 [8] [µg/mL]	MIC90 [8] [µg/mL]	MIC50 [9] [µg/mL]	MIC90 [9] [µg/mL]	MIC50 [10] [µg/mL]	MIC90 [10] [µg/mL]	MIC50 [11] [µg/mL]	other results
COc1cc(Cc2cnc(N)nc2N)cc(/C=C/C(=O)N2N=Cc3ccccc3C2c2cnc(N3CCOCC3)nc2)c1OC (stereo not drawn)	100	0.12 (≈ 0.197 µM)	0.25 (≈ 0.411 µM)	0.06 (≈ 0.0987 µM)	0.06 (≈ 0.0987 µM)	0.06 (≈ 0.0987 µM)	0.12 (≈ 0.197 µM)	4 (≈ 6.58 µM)	0.06 (≈ 0.0987 µM)	0.06 (≈ 0.0987 µM)	0.06 (≈ 0.0987 µM)	100	100	0.03 (≈ 0.0494 µM)	0.06 (≈ 0.0987 µM)	0.06 (≈ 0.0987 µM)	0.5 (≈ 0.823 µM)	0.06 (≈ 0.0987 µM)	0.06 (≈ 0.0987 µM)	0.015 (≈ 0.0247 µM)	MIC [8]: 0.03 µg/mL (≈ 0.0494 µM); MIC [9]: 0.06 µg/mL (≈ 0.0987 µM); Activity [12]: 100%; Activity [13]: 100%; MIC50 [14]: 0.06 µg/mL (≈ 0.0987 µM); MIC90 [14]: 0.12 µg/mL (≈ 0.197 µM); Activity [15]: 100%; MIC50 [16]: 0.06 µg/mL (≈ 0.0987 µM); MIC90 [16]: 4 µg/mL (≈ 6.58 µM); MIC [17]: 0.06 µg/mL (≈ 0.0987 µM); MIC50 [17]: 0.06 µg/mL (≈ 0.0987 µM); MIC90 [17]: 0.12 µg/mL (≈ 0.197 µM); Activity [18]: 100%; MIC50 [19]: 0.12 µg/mL (≈ 0.197 µM); MIC90 [19]: 0.12 µg/mL (≈ 0.197 µM); Activity [20]: 86%; Activity [21]: 100%; Activity [22]: 83%; MIC50 [23]: 0.06 µg/mL (≈ 0.0987 µM); MIC90 [23]: 0.12 µg/mL (≈ 0.197 µM)
COc1ncc(C2c3ccccc3C=NN2C(=O)/C=C/c2cc(Cc3cnc(N)nc3N)cc(OC)c2OC)cn1 (stereo not drawn)	100	0.03 (≈ 0.0543 µM)	0.03 (≈ 0.0543 µM)	0.015 (≈ 0.0271 µM)	0.015 (≈ 0.0271 µM)	0.06 (≈ 0.109 µM)	0.06 (≈ 0.109 µM)	4 (≈ 7.24 µM)	0.015 (≈ 0.0271 µM)	0.015 (≈ 0.0271 µM)	0.015 (≈ 0.0271 µM)	100	100	0.03 (≈ 0.0543 µM)	0.06 (≈ 0.109 µM)	0.03 (≈ 0.0543 µM)	0.25 (≈ 0.452 µM)	0.03 (≈ 0.0543 µM)	0.06 (≈ 0.109 µM)	< 0.008	MIC [11]: < 0.008 µg/mL; Activity [12]: 100%; Activity [13]: 100%; MIC50 [14]: 0.06 µg/mL (≈ 0.109 µM); MIC90 [14]: 0.06 µg/mL (≈ 0.109 µM); Activity [15]: 100%; MIC50 [16]: 0.06 µg/mL (≈ 0.109 µM); MIC90 [16]: 8 µg/mL (≈ 14.5 µM); MIC50 [17]: 0.03 µg/mL (≈ 0.0543 µM); MIC90 [17]: 0.06 µg/mL (≈ 0.109 µM); Activity [18]: 100%; MIC50 [19]: 0.06 µg/mL (≈ 0.109 µM); MIC90 [19]: 0.12 µg/mL (≈ 0.217 µM); Activity [20]: 86%; Activity [21]: 100%; Activity [22]: 83%; MIC50 [23]: 0.015 µg/mL (≈ 0.0271 µM); MIC90 [23]: 0.06 µg/mL (≈ 0.109 µM)
